# Laboratory results from ChEMBL document CHEMBL4431313, “Inhibition of Plasmodium falciparum Hsp90 Contributes to the Antimalarial Activities of Aminoalcohol-carbazoles” (J Med Chem, 2016).
# The source made the active and inactive calls. The calls are words filed in the database; no cut-off is given here.
# How the values were obtained:
# [1] = test system: Plasmodium falciparum; experiment: Antimalarial activity against Plasmodium falciparum NF54 infected in human erythrocytes assessed as [3H]-hypoxanthine incorporation by scintillation counting analysis; type: functional, organism-based
# Procedure, shortened: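 NF54 parasites grown in human erythrocytes in RPMI 1640 with 0.5% ALBUMAX II, 25 mM Hepes, 25 mM NaHCO3 (pH 7.3), 0.36 mM hypoxanthine and 100 μg/mL neomycin, at 37 °C under 3% O2/4% CO2/93% N2, humidified. IC50 derived in vitro from [3H]hypoxanthine incorporation. Compounds held as 10 mM DMSO stocks at -20 °C.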
# [2] = test system: L6; experiment: Cytotoxicity against rat L6 cells after 72 hrs by alamar blue assay; type: cell-based; conditions: L6, 72 h
# [3] = molecular target: T1, HSP90 (Plasmodium falciparum 3D7) (UniProt Q8IL32); experiment: Binding affinity to recombinant Plasmodium falciparum Hsp90 expressed in Escherichia coli BL21(DE3) pLysS assessed as thermophoresis shift at 50 uM by microscale thermophoresis assay
# T1 sequence (whole entry): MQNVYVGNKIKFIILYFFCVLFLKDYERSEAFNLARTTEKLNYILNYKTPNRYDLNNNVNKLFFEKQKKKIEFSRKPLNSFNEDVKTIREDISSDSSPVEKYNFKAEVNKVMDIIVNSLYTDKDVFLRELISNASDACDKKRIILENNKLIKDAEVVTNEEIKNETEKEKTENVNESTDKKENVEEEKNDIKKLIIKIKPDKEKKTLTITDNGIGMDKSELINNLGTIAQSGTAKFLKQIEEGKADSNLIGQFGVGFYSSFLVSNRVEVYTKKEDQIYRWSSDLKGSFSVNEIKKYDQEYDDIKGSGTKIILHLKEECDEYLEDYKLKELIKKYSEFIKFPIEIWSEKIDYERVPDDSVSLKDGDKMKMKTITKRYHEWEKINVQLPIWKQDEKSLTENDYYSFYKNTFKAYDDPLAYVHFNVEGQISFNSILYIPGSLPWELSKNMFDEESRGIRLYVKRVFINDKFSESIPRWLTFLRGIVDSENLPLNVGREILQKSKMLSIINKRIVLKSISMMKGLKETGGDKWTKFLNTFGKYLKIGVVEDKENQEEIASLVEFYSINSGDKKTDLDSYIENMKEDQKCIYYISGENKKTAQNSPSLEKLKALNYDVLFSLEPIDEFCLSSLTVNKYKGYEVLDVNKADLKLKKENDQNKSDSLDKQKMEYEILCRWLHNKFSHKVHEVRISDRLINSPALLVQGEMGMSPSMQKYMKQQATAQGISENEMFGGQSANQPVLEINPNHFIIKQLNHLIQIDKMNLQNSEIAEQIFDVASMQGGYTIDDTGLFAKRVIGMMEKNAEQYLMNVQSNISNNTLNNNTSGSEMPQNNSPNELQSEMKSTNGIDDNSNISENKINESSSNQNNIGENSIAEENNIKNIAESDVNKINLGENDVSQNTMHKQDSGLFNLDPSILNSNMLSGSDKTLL
# Procedure, shortened: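 Microscale thermophoresis with fluorescently labeled PfHsp90: ligand-induced change in the protein's movement along a temperature gradient. Each compound tested at a fixed 50 μM. Compounds were held as 10 mM stocks in 100% DMSO at -20 °C.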
# [4] = molecular target: Heat shock protein 90 (Plasmodium falciparum, UniProt Q8IC05); experiment: Binding affinity to recombinant Plasmodium falciparum Hsp90 expressed in Escherichia coli BL21(DE3) pLysS by microscale thermophoresis assay
# [5] = (§1) Binding affinity to recombinant Plasmodium falciparum Hsp90 ISG-LGA mutant expressed in Escherichia coli BL21(DE3) pLysS by microscale thermophoresis assay
# [6] = test system: Plasmodium falciparum; experiment: Antimalarial activity against Plasmodium falciparum K1 infected in human erythrocytes after 72 hrs by DAPI staining-based confocal imaging system; type: functional, organism-based; conditions: K1, 72 h
# [7] = test system: Plasmodium falciparum; experiment: Antimalarial activity against Plasmodium falciparum 3D7 infected in human erythrocytes after 72 hrs by DAPI staining-based confocal imaging system; type: functional, organism-based; conditions: 3D7, 72 h
# [8] = molecular target: Heat shock protein HSP 90-beta (Homo sapiens) (UniProt P08238); experiment: Binding affinity to recombinant human Hsp90 beta expressed in Escherichia coli BL21(DE3) pLysS by microscale thermophoresis assay
# [9] = test system: Plasmodium falciparum; experiment: as §1
# Chain of Heat shock protein 90 (Q8IC05 1-745): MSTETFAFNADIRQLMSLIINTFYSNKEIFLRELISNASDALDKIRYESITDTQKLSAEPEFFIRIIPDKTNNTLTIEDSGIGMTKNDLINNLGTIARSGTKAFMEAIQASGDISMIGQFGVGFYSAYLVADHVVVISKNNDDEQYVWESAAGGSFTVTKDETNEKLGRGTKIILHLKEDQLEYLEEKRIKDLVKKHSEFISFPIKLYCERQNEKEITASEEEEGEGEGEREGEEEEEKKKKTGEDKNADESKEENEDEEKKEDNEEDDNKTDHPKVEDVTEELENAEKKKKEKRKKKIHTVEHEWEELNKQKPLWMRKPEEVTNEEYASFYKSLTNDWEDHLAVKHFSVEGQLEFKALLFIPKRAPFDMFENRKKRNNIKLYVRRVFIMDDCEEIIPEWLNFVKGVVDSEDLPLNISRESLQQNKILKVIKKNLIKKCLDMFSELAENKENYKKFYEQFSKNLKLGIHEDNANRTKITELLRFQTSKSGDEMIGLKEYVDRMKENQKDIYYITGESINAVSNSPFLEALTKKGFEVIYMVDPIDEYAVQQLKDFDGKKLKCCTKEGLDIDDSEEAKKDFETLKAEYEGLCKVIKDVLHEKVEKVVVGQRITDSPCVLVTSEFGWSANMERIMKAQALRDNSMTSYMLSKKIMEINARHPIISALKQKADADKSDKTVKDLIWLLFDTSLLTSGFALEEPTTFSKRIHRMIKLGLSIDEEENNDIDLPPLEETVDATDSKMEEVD
# Chain of Heat shock protein HSP 90-beta (Homo sapiens) (P08238 whole entry): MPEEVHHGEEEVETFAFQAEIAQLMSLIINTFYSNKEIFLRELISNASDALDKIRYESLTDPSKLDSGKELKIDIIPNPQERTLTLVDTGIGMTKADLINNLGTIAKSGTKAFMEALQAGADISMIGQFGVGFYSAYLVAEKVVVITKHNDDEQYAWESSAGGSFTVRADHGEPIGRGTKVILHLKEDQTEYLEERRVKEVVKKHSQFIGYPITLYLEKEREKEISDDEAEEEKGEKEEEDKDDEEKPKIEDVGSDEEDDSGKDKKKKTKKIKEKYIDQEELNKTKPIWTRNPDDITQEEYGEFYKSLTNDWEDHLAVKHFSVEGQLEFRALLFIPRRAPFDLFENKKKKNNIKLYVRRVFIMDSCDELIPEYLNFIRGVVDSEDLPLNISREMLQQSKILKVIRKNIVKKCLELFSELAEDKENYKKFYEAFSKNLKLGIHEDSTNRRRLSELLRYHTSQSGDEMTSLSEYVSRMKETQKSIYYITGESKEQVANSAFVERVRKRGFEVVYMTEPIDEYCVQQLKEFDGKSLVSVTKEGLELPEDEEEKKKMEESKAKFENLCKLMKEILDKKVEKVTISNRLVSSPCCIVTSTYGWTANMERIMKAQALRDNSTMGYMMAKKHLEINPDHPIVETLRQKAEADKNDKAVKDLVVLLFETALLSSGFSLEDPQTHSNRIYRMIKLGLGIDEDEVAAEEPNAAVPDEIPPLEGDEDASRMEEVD
IC50 [1] [µM],Activity [3] [U],IC50 [6] [µM],IC50 [7] [µM],SMILES,IC50 [2] [µM],Kd [4] [µM],Kd [5] [µM],Activity [8],Activity [9]
,,,,COC1=C2C[C@@H](C)C[C@H](OC)[C@H](O)[C@@H](C)/C=C(\C)[C@H](OC(N)=O)[C@@H](OC)/C=C\C=C(/C)C(=O)NC(=CC1=O)C2=O [GELDANAMYCIN],,,0.51,,
1.44,2.71,,,CC(C)NCC(O)Cn1c2ccccc2c2ccccc21 (centres undefined),26.5,,,,
12.7,0.24,,,CCC(CC)NCC(O)Cn1c2ccccc2c2ccccc21 (centres undefined),7.38,,,,
0.994,6.68,,,OC(CN1CCN(Cc2ccccc2)CC1)Cn1c2ccccc2c2ccccc21 (centres undefined),10.8,,,,
7.79,1.11,,,OC(CN1CCCCCC1)Cn1c2ccccc2c2ccccc21 (centres undefined),6.85,,,,
4.97,0.6,,,CC1CCCC(C)N1CC(O)Cn1c2ccccc2c2ccccc21 (centres undefined),37.7,,,,
1.23,8.19,,,OC(CN1CCOCC1)Cn1c2ccc(Cl)cc2c2cc(Cl)ccc21 (centres undefined),9.72,,,,
0.07 to 0.082,8.38,0.48 to 1.8,0.48 to 1.8,CC(C)NCC(O)Cn1c2ccc(Cl)cc2c2cc(Cl)ccc21 (centres undefined),2.61,,,,
14.9,3.33,,,O=C(c1ccccc1)N1CCN(CC(O)Cn2c3ccccc3c3ccccc32)CC1 (centres undefined),25.2,,,,
2.34,6.95,,,O=C(c1ccccc1)N1CCN(CC(O)Cn2c3ccc(Br)cc3c3cc(Br)ccc32)CC1 (centres undefined),10.2,,,,
0.095,6.64,,,OC(CN1CCN(Cc2ccccc2)CC1)Cn1c2ccc(Br)cc2c2cc(Br)ccc21 (centres undefined),3.67,,,,
0.162,1.49,,,OC(CNC1CCCCC1)Cn1c2ccccc2c2ccccc21 (centres undefined),3.67,,,,
10.1,0.49,,,CC(C)(CO)NCC(O)Cn1c2ccccc2c2ccccc21 (centres undefined),6.22,,,,
1.67,0.41,,,CN(C)CC(O)Cn1c2ccc(Br)cc2c2cc(Br)ccc21 (centres undefined),3.66,,,,
2.08,0.725,,,CC(C)(C)NCC(O)Cn1c2ccccc2c2ccccc21 (centres undefined),7.21,,,,
2.08,6.87,,,OC(CN1CCOCC1)Cn1c2ccc(Br)cc2c2cc(Br)ccc21 (centres undefined),11.6,,,,
1.56,3.85,,,CCC(C)NCC(O)Cn1c2ccc(Cl)cc2c2cc(Cl)ccc21 (centres undefined),0.975,,,,
0.086,5.88,,,OC(CNC1CCCCC1)Cn1c2ccc(Cl)cc2c2cc(Cl)ccc21 (centres undefined),3.34,,,,

SMILES,IC50 [1] [µM],Activity [3] [U],IC50 [6] [µM],IC50 [7] [µM],IC50 [2] [µM],Kd [4] [µM],Kd [5] [µM],Activity [8],Activity [9]
O=C(c1ccccc1)N1CCN(CC(O)Cn2c3ccc(Cl)cc3c3cc(Cl)ccc32)CC1 (centres undefined),1.13,6.71,,,9.72,25.6,,,
OC(CN1CCN(Cc2ccccc2)CC1)Cn1c2ccc(Cl)cc2c2cc(Cl)ccc21 (centres undefined),0.082,6.41,,,3.6,28.1,,inactive,inactive
